This excerpt belongs to a sample that is enriched for hits.
697 NFkB inh = lowers PMA/ionomycin-induced NF-kB signal in 697 B cells; 697 B-cell NF-kB luciferase reporter, 16 h; inhibition, % at 4 µM; actives 0.33% (n = 330,000); AID 435022; in the data active means inhibition above about 35%
UPR CHOP act = apoptotic UPR (CHOP) activation | CHO-CHOP luciferase reporter, luminescence; percent of tunicamycin response over DMSO baseline | activation, % at 10 µM | actives 0.34% (n = 330,000);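 active means at 10 µM dose, activation of 40% or more, normalized to positive control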;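 further: 100% = tunicamycin at 10 µg/mL and 0% = DMSO alone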
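Dosing – one dose, 10 µM in 0.5% DMSO · System – CHO-CHOP cells, stable luciferase reporter of PERK-eIF2a-CHOP signalling · Input – 500 cells/well · Control set – tunicamycin 10 µg/mL final as positive, DMSO-only wells as negative · Timing – 6 h compound treatment, 37 °C · Measure – % activation vs tunicamycin · Technique – luminescence read with Steady-Glo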
Jurkat NFkB inh = lowers PMA/ionomycin-induced NF-kB signal in Jurkat cells; actives 0.53% (n = 330,000); inhibition, % at 4 µM; PMA/ionomycin-induced NF-kB luciferase reporter, luminescence; in the data active means inhibition above about 50%
CHOP inhibitor = CHOP inhibition in unfolded protein response | CHO-K1 CHOP-promoter luciferase, tunicamycin-induced, 15-18 h | inhibition, % at 10 µM | actives 3.8% (n = 220,000) | AID 2732;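 active means compounds that reduced the stress-induced luciferase reporter signal by more than about 70% of percent inhibition, limit read from the data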;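 further: 0% = tunicamycin plus vehicle and 100% = wells without tunicamycin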
XBP1 UPR activ = adaptive UPR (XBP1) activation. actives 0.33% (n = 330,000). activation, % at 20 µM. CHO-XBP1 luciferase reporter, IRE1-XBP1 UPR activation, luminescence; percent of tunicamycin response, DMSO as zero;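 active means versus positive control, 20 µM dose yields 30% or more activation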;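 further: 100% = tunicamycin at 10 µg/mL and 0% = DMSO only wells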
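assay system = CHO-XBP1 luciferase reporter cells | amount = 1000 cells/well | buffer or medium = F12 plus 10% FBS | compound dosing = single point, 20 µM final compound, 1% DMSO | incubation = 16-18 h cell attachment at 37 °C, then 6 h compound exposure | detection = Steady-Glo luminescence read | controls = tunicamycin 10 µg/mL and vehicle-only wells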
697 NFkB conf = lowers PMA/ionomycin-induced NF-kB signal in 697 B cells | inhibition, % at 4 µM | 697 B-cell NF-kB luciferase, 16 h | AID 449746 | shares compounds with 697 NFkB inh | actives 35% (n = 2,000); in the data active means inhibition mostly above about 28%, no sharp cut-off; inactive means mostly below about 22%
An asterisk follows results filed as active; i = inactive; . = no result shown.

SMILES | 697 NFkB inh | UPR CHOP act | Jurkat NFkB inh | CHOP inhibitor | XBP1 UPR activ | 697 NFkB conf
Cc1c(CCO)c(=O)oc2n[nH]c(-c3ccccc3)c12 | 35* | 0 | 5 | 2 | 0 | 24*
O=C(O)c1ccc(N/N=C/c2cc3cc4c(cc3nc2Cl)OCCO4)cc1 | -493 | -5 | -103 | 11 | -5 | -480
COc1cc(N)c(C(=O)c2nccc3cc(OC)c(OC)cc23)cc1OC | -6 | 2 | -15 | . | 2 | .
COCCCNC(=S)Nc1ccc2nc3n(c(=O)c2c1)CCCCC3 | 35* | -2 | -10 | 7 | 0 | 4
c1ccc2c(c1)CCN(c1nc3cc4c(cc3s1)OCCO4)C2 | -382 | -7 | -44 | 15 | -5 | -358
O=C(COC(=O)Cc1ccc(Br)cc1)NCc1ccc(F)cc1 | 9 | -2 | -10 | -2 | 1 | .
O=C(Nc1ccccc1)Nc1ncc([N+](=O)[O-])s1 | -260 | 1 | -80 | 86* | -5 | -351
COc1cc2cc(CCOC(=O)c3ccco3)oc(=O)c2cc1OC | 13 | 0 | -8 | . | -2 | .
CCCCNC(=O)c1c(N)n(/N=C/c2ccccn2)c2nc3ccccc3nc12 | 47* | 2 | -1 | 39 | 4 | 44*
CCOC(=O)c1ccc(-c2c(-c3ccccc3OC)oc3ccccc23)cc1F | 19 | 3 | -1 | . | -1 | .
C=CCc1c(Cl)nc(C)nc1NCc1ccccc1 | -29 | 1 | -12 | . | -3 | .
C=CCn1c(SCC(=O)NC2CCCC2)nc2scc(-c3ccco3)c2c1=O | 15 | 1 | 4 | -20 | 0 | .
CC(=O)CSc1nc2ccc(Nc3nc(N4CCOCC4)nc(N4CCOCC4)n3)cc2s1 | -38 | 1 | -19 | -25 | 2 | .
O=C(CN1CCC(NC(=O)C2CC2)CC1)Nc1cccc(F)c1 | 3 | 0 | 5 | . | -2 | .
CSCCC(NC(=O)OC(C)(C)C)C(=O)Oc1ccc2c(=O)c(-c3ccc4c(c3)OCCO4)coc2c1 (configuration not stated) | -265 | 1 | -97 | 6 | 0 | -253
CC(C)Cn1c([N+](=O)[O-])nc2c1c(=O)[nH]c(=O)n2C | 37* | 13 | 17 | -72 | 3 | 30*
CC(C)c1ccc(S(=O)(=O)N2CCN(C(C)C(=O)Nc3ccccc3-c3ccccc3)CC2)cc1 (configuration not stated) | 35* | 3 | 15 | 44 | 0 | 15
O=C(COC(=O)Cc1ccc(Cl)cc1Cl)Nc1ccccc1OC(F)F | 0 | 0 | -5 | 42 | -3 | .
Cc1cc(NC(=O)c2ccc(F)c(S(=O)(=O)N3CCCCC3)c2)no1 | 11 | 6 | 10 | . | -3 | .
CCN1C(=O)c2cccc3c(S(=O)(=O)N4CCC(C)CC4)ccc1c23 | 41* | 1 | -19 | . | -1 | 46*
CC(C)C(=O)O/N=C(\N)c1ccc(Oc2ccc(Cl)cc2)c([N+](=O)[O-])c1 | -36 | 3 | -13 | 13 | 4 | .
COc1cc(Br)c(C(=O)c2nccc3cc(OC)c(OC)cc23)cc1OC | 39* | 0 | 15 | . | 0 | 30*
CCCCCCCN1CCN=C1Nc1ccccc1 | 5 | -1 | 17 | . | 2 | .
O=C(CP(=O)(c1ccccc1)c1ccccc1)Nc1nc2ccc(Cl)cc2s1 | 6 | 1 | 14 | 18 | -2 | .
O=S(=O)(c1cnc(Cl)c(Cl)c1)N1CCCc2ccccc21 | 43* | -1 | 19 | -16 | 0 | 37*
SMILES | 697 NFkB inh | UPR CHOP act | Jurkat NFkB inh | CHOP inhibitor | XBP1 UPR activ | 697 NFkB conf
CN=c1scc(C)n1/N=C/c1cc(Br)c(O)c(Br)c1 | 1 | 1 | -8 | 3 | -3 | .
COc1cc(CCCN2CCNC[C@@H]2Cc2ccccc2)cc(OC)c1OC | 5 | 0 | 4 | . | 1 | .
CCc1cc2cc3c(cc2nc1SCC(=O)Nc1c[nH]c(=O)[nH]c1=O)OCO3 | 21 | -1 | -7 | . | -1 | .
Cc1ccc(NC(=O)CN(C)C(=O)C2CC(=O)N(Cc3ccccc3)C2)cc1 (configuration not stated) | 2 | 0 | 4 | . | -3 | .
CNS(=O)(=O)c1cccc(C(=O)OCC(=O)N2c3ccccc3CC2C)c1 (configuration not stated) | 36* | 1 | 1 | 18 | 0 | -7
Cc1ccccc1-c1cc(C(=O)Nc2sc(C(=O)OC(C)C)c(C)c2C#N)c2ccccc2n1 | 37* | 4 | 16 | 66 | 1 | 43*
O=C(O)CCCN1C(=O)/C(=C\c2ccco2)SC1=S | . | . | . | 60 | . | .
COc1ccc(N2CCN(C(=O)c3ccccc3NC(=O)c3ccccc3)CC2)cc1 | 3 | 0 | -4 | . | -6 | .
CCCCOc1ccc(NC(=O)C(=O)NCCCn2ccnc2)cc1 | 54* | -1 | 10 | -3 | -1 | 58*
COC(=O)c1c(NC(=O)c2cccc([N+](=O)[O-])c2)sc(C(N)=O)c1C | 39* | 0 | 16 | -3 | 7 | 50*
NC(=O)C1CCCN(C(=O)c2ccc(NC(=O)c3cccs3)cc2)C1 (configuration not stated) | 0 | 0 | -7 | . | 1 | .
CCn1c(=O)cc(OCC(=O)NCc2ccc(C)o2)c2ccccc21 | 36* | -1 | 6 | 16 | 3 | 42*
O=C(COc1ccccc1C(=O)NCC1CCCO1)Nc1ccc(Br)cc1 (configuration not stated) | -5 | 1 | -5 | 20 | 0 | .
CCc1ccc(NC(=O)CN2CCCN(S(=O)(=O)c3ccc(F)cc3)CC2)cc1 | 11 | -1 | -16 | . | -3 | .
O=C(CCCc1nc(-c2ccccc2Cl)no1)NC1CCCC1 | 74* | -10 | 1 | . | -9 | 78*
O=C(Nc1ccc(-c2noc(CCc3ccccc3)n2)cc1)c1cccnc1 | -7 | 12 | 8 | 11 | -1 | .
COc1cc(-c2nc3ccccc3nc2-c2ccc(O)c(OC)c2)ccc1O | 11 | 0 | 25 | . | -3 | .
O=C(Nc1ccc(-c2nc3cccnc3s2)cc1)c1ccc(Cl)nc1 | -144 | 6 | -88 | -4 | -1 | .
CCC1=Nc2cc(C(=O)NCCN3CCOCC3)ccc2Sc2ccccc21 | 3 | 1 | 12 | . | -9 | .
C/C(=N\NC(=O)c1ccccc1)C1C2C=CC(C2)C1(C)C (configuration not stated) | -6 | 3 | 3 | . | 0 | .
Cc1ccccc1NC(=O)CSc1nc(N2CCCCC2)nc(N2CCCCC2)n1 | 5 | 0 | 12 | 68 | 0 | .
Cc1ccc(-c2noc(CN3CCCCC3)n2)cc1 | -124 | 6 | -76 | 7 | 1 | .
CCN(CC(=O)Nc1c(F)cccc1F)C(=O)c1ccc(S(=O)(=O)N2CCC(C)CC2)cc1 | 5 | 0 | 2 | . | -2 | .
